T cruzi inh: blocks replication of Trypanosoma cruzi; T. cruzi beta-gal in NIH3T3, luminescence, 90 h; inhibition, % (test concentration not listed); 300,000 tested, 1.4% active;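 active = mean inhibition across valid replicates above about 55%, limit read from the data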;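 also: signal also drops with host cell toxicity which is not excluded here; 0% = plate median of DMSO wells and 100% = zero luminescence signal; higher percent means less beta-gal luminescence so fewer parasites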
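System: mouse NIH/3T3 fibroblasts infected with β-gal-expressing T. cruzi Tulahuen C4 / Input: NIH/3T3 cells, 5,000 per well / Buffer or medium: Low-serum DMEM with 2% FBS / Probe or stimulus: 5000 reporter trypomastigotes per well / Schedule: ≥90 h infection period, 3 h prior cell attachment / Measured by: GalScreen luminescence, 60 min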
HSF1 inh: HSF1 inhibition; activity change, negative = inhibition, % at 7.5 µM (by protocol); NIH3T3-HGL HSE-luciferase, MG132-induced, luminescence 8 h; active compounds read low; AID 2098; 300,000 tested, 0.77% active;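 active = more than half of replicate wells show activity change below -50%, luminescence cut by over half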;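 also: luciferase reports HSF-1 transcriptional activity via heat shock element; 0% = median of DMSO wells and -100% = zero luminescence signal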
HSF1 activator: increases HSF-1 driven luciferase reporter signal | NIH3T3-HGL HSF-1 luciferase reporter, MG132, 8 h; 100% = twice DMSO control signal | activation, % at 9 µM | 300,000 tested, 1.7% active;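 active = mean replicate activation of at least 50% with a set share of replicates each reaching 50%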;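 also: 0% = median of the neutral control wells and 100% = twice that signal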
Calb FLC: C. albicans growth modulation with fluconazole. C. albicans CaCi-2 + fluconazole, Alamar Blue growth, 48 h. growth inhibition, % (concentration not given with the values). 300,000 tested, 0.57% active. AID 1979;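 active = growth inhibition above about 58% in most replicates, limit read from the data, passing the limit was not always enough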;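 also: all wells also contain fluconazole at 8 µg/ml as a sub-toxic cotreatment; 0% = median of DMSO wells and 100% = median of geldanamycin control wells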
HIF act: HIF pathway transcriptional activation; activation, % at 7.5 µM (by protocol); U2OS HRE-luciferase reporter, luminescence; normalized: DMSO 0%, desferrioxamine 100%; AID 1910; 300,000 tested, 0.32% active;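 active = mean activation of at least 10% of the iron chelator positive control signal, with at least half of replicates also reaching 10%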
The depositor's hits bear a star; ? = inconclusive; . = no result shown. Compounds with a hit are over-represented: about 4.4% of the library has one in this group of screens.

SMILES | T cruzi inh | HSF1 inh | HSF1 activator | Calb FLC | HIF act
CC1(C)NC(=O)N(CC(O)CN(c2ccccc2)S(=O)(=O)c2ccc([N+](=O)[O-])cc2)C1=O (stereo not drawn) | 25 | ? | -60 | -2 | -1
CN(Cc1ccccc1)CC1CCCN(CCc2ccccc2F)C1 (stereo not drawn) | 33 | 4 | -6 | 3 | 0
O=C(/C=N/NC(=O)c1ccc(Cl)cc1Cl)c1ccccc1 | -6 | 37 | 57* | -5 | 1
CN1CCN(c2ccc(S(=O)(=O)N3CCCCC3)cc2NC(=O)CSCc2ccccc2)CC1 | 67* | 0 | 0 | -8 | 0
O=C(CCN1CCC(c2cccs2)=N1)c1cccs1 | 0 | 38 | 65* | -6 | 4
CCN1C(=O)[C@H]2[C@@H](c3ccc(-c4ccc5c(c4)OCO5)cc3)N3CCC[C@@]3(C(=O)OC)[C@H]2C1=O | -11 | 26 | 35 | 20 | 2
CCn1c(=O)c([N+](=O)[O-])c(Cl)c2ccccc21 | 71* | 226 | 313* | -4 | 3
c1ccc(CNc2nc3ccccc3[nH]2)cc1 | 19 | 20 | 27 | -11 | 2
O=C(/C=C\c1ccco1)Nc1nc(-c2ccccc2)cs1 | 14 | 23 | 40 | 9 | 1
Cc1ccc2oc(=O)cc(CN3CCN(C/C=C/c4ccccc4)CC3)c2c1 | 57* | 4 | 0 | 2 | -1
O=C(Nc1ccc(Nc2ccccc2)cc1)c1ccc(Cl)cc1 | 13 | 1 | 3 | 26 | 0
Nc1cccc2c1C(=O)N(C(=O)/C=C/c1cccc(Br)c1)C2=O | 13 | 130 | 106* | -6 | 1
CCCn1ncc(CN2CCCC(C(=O)c3cccc(OC(C)C)c3)C2)c1C (stereo not drawn) | 55* | -3 | -1 | -23 | 0
C=C(C)c1cccc(C(C)(C)NC(=O)Nc2ccc(C(N)=O)cc2)c1 | -8 | 1 | 3 | 83* | 0
CN(C)C(CNC(=S)Nc1ccc(Cl)cc1)c1cccnc1 (stereo not drawn) | 12 | 6 | 2 | -1 | 0
COc1ccc(C(=O)NNC(=S)NC(=O)c2cccs2)cc1 | 8 | -74* | -72 | ? | 0
Cc1cc(C(=O)Nc2ccc(C#N)cc2)on1 | -21 | 9 | -10 | -14 | 1
CC(C)CCc1c(O)nc(SCC(=O)N2CCCCCC2)[nH]c1=O | -11 | -74* | -78 | -1 | 0
C=C(C(=O)c1ccccc1)C(C)C(=C)C(=O)c1ccccc1 | -9 | 59 | 79* | -6 | -1
CCOC(=O)c1c(C)nc2ccc(C)cn12 | -2 | 0 | -16 | 7 | 0
CCN1CCN(C(=O)CSc2cc(=O)n(CC)c3ccccc23)CC1 | 2 | 9 | 12 | -16 | 1
Clc1ccccc1-c1nnc(-c2ccc3c(c2)OCO3)o1 | -12 | 62 | 95* | 3 | -7
Cc1ccccc1OCC(=O)NCCNC(=O)c1cccnc1 | 3 | -24 | -37 | -4 | 1
COc1ccc(S(=O)(=O)NCC2CCCN(C(=O)CC3CCCC3)C2)cc1 (stereo not drawn) | 1 | -1 | 4 | -3 | 1
CCOCCCNC(=O)c1ccc2c(c1)N(CC)C(=O)c1ccccc1S2=O (stereo not drawn) | -1 | -9 | -4 | -13 | 1
SMILES | T cruzi inh | HSF1 inh | HSF1 activator | Calb FLC | HIF act
CC(=O)c1cc2c(cc1NC(=O)CSc1nc3ccccc3[nH]1)OCO2 | 3 | 13 | -9 | -7 | 0
Nn1c(COc2ccc(Cl)cc2)nc2ccccc2c1=O | 4 | 40 | 86* | -14 | 3
CC1C(=O)Nc2ccc(S(=O)(=O)Nc3ccccc3Br)cc2NC1=O (stereo not drawn) | -16 | -2 | 23 | -1 | 0
O=C(Cn1ccc([N+](=O)[O-])n1)NCC1CCCO1 (stereo not drawn) | -8 | -2 | 1 | 0 | 0
O=C(Nc1ccc(COc2ccccc2)cc1)Nc1cccc(C(=O)O)c1 | -8 | 9 | -5 | 4 | 0
O=C(N/N=C(\Cc1ncc[nH]1)c1ccccc1)c1ccncc1 | 18 | 10 | 19 | 8 | -1
CCOC(=O)N1CCN(S(=O)(=O)c2ccc3c(c2)OCC(=O)N3)CC1 | -5 | -52* | -62 | 4 | 0
COc1ccc(NC(=O)Nc2nnc(Cc3ccc(F)cc3)s2)cc1 | -24 | -5 | 6 | -1 | 3
O=C(NCc1ccccc1)C1CCCN(S(=O)(=O)c2cccc3nsnc23)C1 (stereo not drawn) | -1 | -72* | -78 | 1 | 1
CCc1n[nH]c(=S)n1/N=C/c1cc(Br)c(OC)cc1OC | -4 | -6 | -6 | 1 | 0
CSc1nc2cc(C)nn2c(-c2ccccc2)c1C#N | 2 | -1 | 8 | 8 | -1
COc1ccc(NC(=O)C(NCC(C)C)c2ccccc2)cc1Cl (stereo not drawn) | -6 | 30 | 71* | -5 | 0
O=C(N/N=C/c1c(O)ccc2ccccc12)c1cccc(C(F)(F)F)c1 | 57* | 2 | 0 | 90* | 14*
CN(C)c1ccc(C(=S)N2CCN(S(=O)(=O)c3ccccc3)CC2)cc1 | 56* | 6 | 18 | -16 | 1
CCCn1c2c(c(O)c(C(=O)Nc3ccc(OC)cc3)c1=O)CCCC2 | 61* | 8 | 38 | 14 | -9
CCCCCCCCCCCC(=O)c1c(O)cccc1O | -21 | 20 | 51* | 1 | 0
Cc1nc2ccc(C(=O)N3c4ccccc4CC3C)cc2s1 (stereo not drawn) | -4 | -2 | 7 | 116* | -1
C=C(C(=O)c1ccccc1)C(c1ccccc1)C(C)C(=O)c1ccccc1 (stereo not drawn) | 49 | 47 | 62* | -3 | 0
c1ccc(-c2ccc(-c3nc(-c4ccccn4)no3)cc2)cc1 | 8 | -88* | -89 | 25 | .
Cc1cc([N+](=O)[O-])ccc1NC(=O)C(C)N1CCN(c2ccccn2)CC1 (stereo not drawn) | -4 | 3 | 15 | 25 | -2
COc1cc(Cl)c(C)cc1NC(=O)CSc1ccc(C)cc1 | 9 | 38 | 80* | 3 | 0
Cc1ccc(C)c(N2CCN(C3CCCCC3NS(=O)(=O)c3ccccc3)CC2)c1 (stereo not drawn) | 37 | 1 | 6 | -27 | .
CCN1CCCc2cc(CN(CCN3CCOCC3)C(=S)Nc3ccc(OC)c(Cl)c3)ccc21 | 59* | 1 | -1 | 2 | 0
[O-]/[N+](=C\c1ccncc1)c1ccc(Br)cc1 | -9 | 78 | 117* | -5 | 3
CCCCS(=O)(=O)/C=C\C=C/S(=O)(=O)CCCC | 23 | -83* | -84 | 1 | -4
c1ccc(-c2nc3ccccc3s2)nc1 | -12 | 31 | 58* | -23 | 2

Screening results from PubChem.
